Results as given in publication PMC8959088 (Journal of the American Chemical Society, 2022).

Target: KIX domain of p300/CBP (KIX–MLL interaction) (Mus musculus, UniProt P45481)
Test: competition fluorescence polarization assay, inhibition of KIX–MLL interaction
Type: binding
Procedure, shortened: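 Competition fluorescence polarization format: test peptidomimetic competes with fluorescently labeled MLL peptide for KIX, and Ki is derived from the competition data.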

Chain of KIX domain of p300/CBP (KIX–MLL interaction) (P45481 586-665 limits assumed): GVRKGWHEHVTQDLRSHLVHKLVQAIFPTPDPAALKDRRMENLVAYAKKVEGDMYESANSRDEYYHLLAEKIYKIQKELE

Substance: Ac-SDIMDFVLKNTP-NH2 [MLL^847–858, Ac-SDIMDFVLKNTP-NH2]
- Ki: > 1000 µM
